Measurements from different studies.
Each line is one published result; the experiments were not run side by side.
Target: Serine/threonine-protein kinase 16 (STK16, Homo sapiens, UniProt O75716)

Compound	assay	setting	quantity	result
CN(C)C(=O)Cn1cc(-c2nc(C3(c4ccc(-c5cnc(N)nc5)cc4)CC3)no2)cn1	cell-free assay, competition with immobilised ligand	1 µM	remaining binding	100%
Cn1cnc(Br)c1C1=CN(c2ncnc3[nH]cnc23)CCS1	enzyme activity, inhibitor, radiometric	50 nM	inhibition	38.5%
COc1cc(-c2cc(-c3ccc(N4CCNCC4)cc3)cnc2C)cc(OC)c1OC	enzyme activity, inhibitor	1 µM	inhibition	8%
COc1cc(Nc2cnc(C#N)c(O[C@H](C)CN(C)C)n2)ncc1-c1cnn(C)c1	enzyme activity, inhibitor, radiometric	10 µM	remaining activity	91%
COc1cc(Cl)c(C(=O)N[C@@H](CN[C@H]2CC[C@@H](N)CC2)Cc2ccc(C#N)cc2)cc1-c1ccc(CN[C@H](C)c2ccc(C)cc2)o1	enzyme activity, inhibitor	1 µM	remaining activity	95%
CNC(=O)c1cc(Oc2ccc(NC(=O)Nc3ccc(Cl)c(C(F)(F)F)c3)cc2)ccn1	cell-free assay	0.5 µM	remaining signal	105%
Cn1cc(Cl)c2c(Oc3c(F)cc(Nc4cc(Cl)nc(N)n4)cc3F)ccnc21	cell-free assay, competition with immobilised ligand	0.1 µM	remaining binding	100%
COc1cc(/C=C/C(=O)CC(=O)/C=C/c2ccc(O)c(OC)c2)ccc1O	enzyme activity, inhibitor	1 µM	activity vs control	91%
N#CCCc1ccc2c(c1)-c1[nH]c3ccc([N+](=O)[O-])cc3c1CC(=O)N2	cell-free assay	0.5 µM	remaining signal	87%
CN([C@@H]1CCc2c(CC(=O)O)c3cc(S(C)(=O)=O)ccc3n2C1)S(=O)(=O)c1ccc(F)cc1	cell-free assay, competition with immobilised ligand	1 µM	remaining binding	95%
C[C@@H]1CCN(C(=O)CC#N)C[C@@H]1N(C)c1ncnc2[nH]ccc12	cell-free assay, inhibitor	0.5 µM	remaining signal	94.7%
Nc1ncnc2occ(-c3ccc(NC(=O)Nc4cc(C(F)(F)F)ccc4F)cc3)c12	cell-free assay, inhibitor	20 µM	remaining signal	84%
O=C(NCc1ncc(C(F)(F)F)cc1Cl)c1ccc2c(c1)C1(CCS(=O)(=O)CC1)[C@@H](C1CC1)N2S(=O)(=O)c1ccc(F)cc1	cell-free assay, competition with immobilised ligand	1 µM	remaining binding	99%
CN1CC(Oc2cnc(C#N)cc2-c2ccn3nc(NC(=O)C4CC4)cc3c2)C1	enzyme activity, inhibitor	1 µM	inhibition	10%
CS(=O)(=O)N1CCCC(NC(=O)[C@H](CCC2CCCCC2)NC(=O)c2ccc(CNc3ncnc4c3nnn4-c3ccccc3)cc2)C1 (stereo partly shown)	cell-free assay, competition with immobilised ligand	0.1 µM	remaining binding	100%
O=C(Nc1cnn(-c2csc(C(=O)NC3COC3)c2)c1)Nc1c(F)cccc1Cl	enzyme activity, inhibitor	5 µM	remaining activity	107%
FC(F)(F)Oc1cccc(-c2cnc3ccc(-c4ccncc4)nn23)c1	enzyme activity, inhibitor, radiometric	5 µM	activity vs control	118%
Cn1cncc1C1=CN(c2ncnc3[nH]cnc23)CCS1	enzyme activity, inhibitor, radiometric	50 nM	inhibition	22%
Oc1cccc(-c2nc(N3CCOCC3)c3oc4ncccc4c3n2)c1	cell-free assay	0.5 µM	remaining signal	91.7%
